Experiments:
Cholinesterase = Cholinesterase (Homo sapiens, UniProt P06276); experiment: Inhibition of BuChE in human plasma using butyrylthiocholine iodide as substrate by Ellman's colorimetric method
How it was run: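 The BuChE source is plasma from 5 healthy human volunteers (24–60 years, both sexes), centrifuged at 1000× g for 15 min at room temperature and stored at −20 °C. In 20 mM phosphate buffer pH 7.4, plasma was incubated 150 s with 0.8 mM butyrylthiocholine iodide and DTNB. Absorbance of the yellow anion was read at 415 nm. Protein was determined by Peterson-modified Lowry against BSA.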

[1] = Ratio of IC50 for BuChE in human plasma to IC50 for AChE in Wistar rat brain cortex; format: cell-free
Acetylcholinesterase = molecular target: T1, Acetylcholinesterase (Rattus norvegicus, UniProt P37136); experiment: Inhibition of AChE in Wistar rat brain cortex using acetylthiocholine iodide as substrate by Ellman's colorimetric method
T1 sequence (P37136 whole entry): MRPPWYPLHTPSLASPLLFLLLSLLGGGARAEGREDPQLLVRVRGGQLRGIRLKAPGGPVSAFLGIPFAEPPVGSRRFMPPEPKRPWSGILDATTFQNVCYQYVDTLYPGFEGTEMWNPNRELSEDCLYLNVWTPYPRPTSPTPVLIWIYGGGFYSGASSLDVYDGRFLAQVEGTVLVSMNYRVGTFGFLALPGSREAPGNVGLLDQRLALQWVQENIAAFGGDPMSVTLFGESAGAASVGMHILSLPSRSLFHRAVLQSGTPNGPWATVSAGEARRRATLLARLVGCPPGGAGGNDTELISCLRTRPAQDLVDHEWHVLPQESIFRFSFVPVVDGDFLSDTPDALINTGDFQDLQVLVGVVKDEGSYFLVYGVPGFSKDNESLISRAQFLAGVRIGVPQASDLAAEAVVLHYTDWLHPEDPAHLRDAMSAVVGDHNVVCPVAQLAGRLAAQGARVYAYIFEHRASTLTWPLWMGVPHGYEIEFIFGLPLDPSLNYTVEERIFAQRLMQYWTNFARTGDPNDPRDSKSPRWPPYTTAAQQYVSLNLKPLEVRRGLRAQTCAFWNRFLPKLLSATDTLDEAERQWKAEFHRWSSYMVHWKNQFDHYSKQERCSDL
How it was run: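 Enzyme source is the cortex of adult male Wistar rats (2–3 months), dissected on ice and homogenized in cold 10 mM Tris-HCl pH 7.2 with 160 mM sucrose. The 10,000× g supernatant (10 min, 4 °C) was stored at −20 °C. The sample in 20 mM phosphate pH 7.4 was incubated 150 s with 0.8 mM acetylthiocholine iodide plus DTNB.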

Sequence of Cholinesterase (P06276 whole entry): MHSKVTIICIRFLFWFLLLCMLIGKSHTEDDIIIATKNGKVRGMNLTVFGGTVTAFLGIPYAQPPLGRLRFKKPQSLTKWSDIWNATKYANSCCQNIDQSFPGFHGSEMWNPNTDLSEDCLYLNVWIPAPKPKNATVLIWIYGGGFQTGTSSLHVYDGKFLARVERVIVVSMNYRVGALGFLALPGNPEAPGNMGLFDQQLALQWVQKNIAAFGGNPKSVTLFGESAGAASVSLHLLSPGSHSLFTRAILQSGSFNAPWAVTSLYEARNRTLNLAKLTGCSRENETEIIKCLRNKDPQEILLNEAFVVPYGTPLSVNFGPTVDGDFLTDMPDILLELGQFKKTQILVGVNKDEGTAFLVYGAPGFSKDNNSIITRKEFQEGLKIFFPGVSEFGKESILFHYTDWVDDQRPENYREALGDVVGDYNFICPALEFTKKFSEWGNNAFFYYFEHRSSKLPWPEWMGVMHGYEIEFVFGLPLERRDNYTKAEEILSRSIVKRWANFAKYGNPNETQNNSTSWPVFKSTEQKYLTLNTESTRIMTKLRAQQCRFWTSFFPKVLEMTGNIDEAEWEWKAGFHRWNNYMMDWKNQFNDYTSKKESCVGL

| SMILES | IC50 (Cholinesterase; read-out: IC50) [nM] | Ratio IC50 [1] | IC50 (Acetylcholinesterase; read-out: IC50) [nM] | IC50 (Acetylcholinesterase) | IC50 (Cholinesterase) |
| --- | --- | --- | --- | --- | --- |
| COc1ccc(-c2nc(-c3ccccc3)c(-c3ccccc3)n2CCCCCCCCNc2c3c(nc4ccccc24)CCCC3)cc1 | 82.3 | 0.6 | 126 | – | – |
| Clc1ccc(-c2nc(-c3ccccc3)c(-c3ccccc3)n2CCCCCCNc2c3c(nc4ccccc24)CCCC3)cc1 | 29.3 | – | – | Not Active | – |
| c1ccc(-c2nc(-c3ccccc3)n(CCCCCCn3c(-c4ccccc4)nc(-c4ccccc4)c3-c3ccccc3)c2-c2ccccc2)cc1 | – | – | – | Not Active | Not Active |
| Clc1ccc(-c2nc(-c3ccccc3)c(-c3ccccc3)n2CCCCCCCNc2c3c(nc4ccccc24)CCCC3)cc1 | 37.6 | 0.6 | 59.8 | – | – |
| c1ccc(-c2nc(-c3ccccc3)n(CCCCCCCCCCn3c(-c4ccccc4)nc(-c4ccccc4)c3-c3ccccc3)c2-c2ccccc2)cc1 | – | – | – | Not Active | Not Active |
| O=[N+]([O-])c1ccc(-c2nc(-c3ccccc3)c(-c3ccccc3)n2CCCCCCCCNc2c3c(nc4ccccc24)CCCC3)cc1 | 120 | – | – | Not Active | – |
| N#Cc1ccc(-c2nc(-c3ccccc3)c(-c3ccccc3)n2CCCCCCCNc2c3c(nc4ccccc24)CCCC3)cc1 | 7.1 | – | – | Not Active | – |
| c1ccc(-c2nc(-c3ccccc3)n(CCCCCCCNc3c4c(nc5ccccc35)CCCC4)c2-c2ccccc2)cc1 | 92.4 | 1.1 | 80.7 | – | – |
| O=[N+]([O-])c1ccc(-c2nc(-c3ccccc3)c(-c3ccccc3)n2CCCCCCNc2c3c(nc4ccccc24)CCCC3)cc1 | 12.4 | – | – | Not Active | – |
| O=[N+]([O-])c1ccc(-c2nc(-c3ccccc3)c(-c3ccccc3)n2CCCCCCCNc2c3c(nc4ccccc24)CCCC3)cc1 | 76.9 | 1 | 72.1 | – | – |
| c1ccc(-c2nc(-c3ccccc3)n(CCCCCCNc3c4c(nc5ccccc35)CCCC4)c2-c2ccccc2)cc1 | 58 | – | – | Not Active | – |
| c1ccc2c(NCCCCCCCNc3c4c(nc5ccccc35)CCCC4)c3c(nc2c1)CCCC3 | 9.03 | – | – | – | – |
| COc1ccc(-c2nc(-c3ccccc3)c(-c3ccccc3)n2CCCCCCNc2c3c(nc4ccccc24)CCCC3)cc1 | 36 | – | – | Not Active | – |
| Clc1cccc(-c2nc(-c3ccccc3)c(-c3ccccc3)n2CCCCCCCNc2c3c(nc4ccccc24)CCCC3)c1 | – | – | – | Not Active | Not Active |
| Clc1ccc(-c2nc(-c3ccccc3)c(-c3ccccc3)n2CCCCCCCCNc2c3c(nc4ccccc24)CCCC3)cc1 | 109 | 18.5 | 5.87 | – | – |
| N#Cc1ccc(-c2nc(-c3ccccc3)c(-c3ccccc3)n2CCCCCCNc2c3c(nc4ccccc24)CCCC3)cc1 | 29.6 | – | – | Not Active | – |
| Fc1ccc(-c2nc(-c3ccccc3)c(-c3ccccc3)n2CCCCCCNc2c3c(nc4ccccc24)CCCC3)cc1 | 55.2 | – | – | Not Active | – |
| c1ccc(-c2nc(-c3ccccc3)n(CCCCCCCCn3c(-c4ccccc4)nc(-c4ccccc4)c3-c3ccccc3)c2-c2ccccc2)cc1 | – | – | 42.5 | – | Not Active |
| Fc1ccc(-c2nc(-c3ccccc3)c(-c3ccccc3)n2CCCCCCCCNc2c3c(nc4ccccc24)CCCC3)cc1 | 57.3 | 2.2 | 25.8 | – | – |
| N#Cc1ccc(-c2nc(-c3ccccc3)c(-c3ccccc3)n2CCCCCCCCNc2c3c(nc4ccccc24)CCCC3)cc1 | 30.5 | – | – | Not Active | – |
| Clc1ccc(-c2nc(-c3ccccc3)c(-c3ccccc3)n2CCCCCCCCCCNc2c3c(nc4ccccc24)CCCC3)cc1 | – | – | – | Not Active | Not Active |
| c1ccc(-c2nc(-c3ccccc3)n(CCCCCCCCNc3c4c(nc5ccccc35)CCCC4)c2-c2ccccc2)cc1 | – | – | – | Not Active | Not Active |
| COc1ccc(-c2nc(-c3ccccc3)c(-c3ccccc3)n2CCCCCCCNc2c3c(nc4ccccc24)CCCC3)cc1 | 61.7 | 0.9 | 68.7 | – | – |
| Clc1cccc(-c2nc(-c3ccccc3)c(-c3ccccc3)n2CCCCCCNc2c3c(nc4ccccc24)CCCC3)c1 | 34.8 | – | – | Not Active | – |
| c1ccc(-c2nc(-c3ccccc3)n(CCCCCCCn3c(-c4ccccc4)nc(-c4ccccc4)c3-c3ccccc3)c2-c2ccccc2)cc1 | – | – | – | Not Active | Not Active |
| c1ccc(-c2nc(-c3ccccc3)n(CCCCCCCCCn3c(-c4ccccc4)nc(-c4ccccc4)c3-c3ccccc3)c2-c2ccccc2)cc1 | – | – | – | Not Active | Not Active |
| Clc1ccc(-c2nc(-c3ccccc3)c(-c3ccccc3)n2CCCCCCCCCNc2c3c(nc4ccccc24)CCCC3)cc1 | – | – | – | Not Active | Not Active |
| Clc1cccc(-c2nc(-c3ccccc3)c(-c3ccccc3)n2CCCCCCCCNc2c3c(nc4ccccc24)CCCC3)c1 | – | – | – | Not Active | Not Active |
| Fc1ccc(-c2nc(-c3ccccc3)c(-c3ccccc3)n2CCCCCCCNc2c3c(nc4ccccc24)CCCC3)cc1 | 67.3 | 1.7 | 38.5 | – | – |
